In PMC8646148 (Bioorganic chemistry, 2021):

Columns and labels:
PXR [1] = biological target: T1, PXR (Homo sapiens, UniProt O75469); test: PXR reporter gene assay in LS180 cells transfected with pSG5-hPXR and p3A4-luc; type: cell-based; details: for PXR antagonist effect: antagonist mode, in the presence of RIF 10 μM, 24 h
T1 sequence (O75469 1-434): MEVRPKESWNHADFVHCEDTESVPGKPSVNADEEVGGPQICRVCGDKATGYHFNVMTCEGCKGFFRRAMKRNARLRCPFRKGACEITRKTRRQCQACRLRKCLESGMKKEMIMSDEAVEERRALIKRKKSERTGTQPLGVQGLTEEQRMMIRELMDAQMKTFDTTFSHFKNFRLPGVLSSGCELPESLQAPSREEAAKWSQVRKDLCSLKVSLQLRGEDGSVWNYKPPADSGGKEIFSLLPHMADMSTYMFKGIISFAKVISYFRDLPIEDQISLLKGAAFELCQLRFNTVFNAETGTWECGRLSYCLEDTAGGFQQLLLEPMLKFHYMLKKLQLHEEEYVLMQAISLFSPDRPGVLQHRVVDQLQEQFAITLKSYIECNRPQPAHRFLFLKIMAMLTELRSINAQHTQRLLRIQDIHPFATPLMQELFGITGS
Procedure, shortened: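 LS180 cells were lipofected transiently with pSG5-hPXR and p3A4-luc, then treated 24 h with test compound at up to 50 μM in DMSO 0.1% v/v. Agonist mode had no rifampicin; antagonist mode had RIF 10 μM. Luciferase was read after lysis. Antagonist data are % of the 10 μM RIF maximum. Four technical replicates, three consecutive passages.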

AhR = biological target: T2, AhR (Homo sapiens, UniProt P35869); test: AhR reporter gene assay in stably transfected AZ-AHR cells; type: cell-based; details: 24 h; for AhR agonistic activity: agonist mode, AZ-AHR cells; for Inhibition of TCDD-inducible luciferase activity: antagonist mode, TCDD 5 nM, attributed to cytotoxicity
T2 sequence (P35869 11-848): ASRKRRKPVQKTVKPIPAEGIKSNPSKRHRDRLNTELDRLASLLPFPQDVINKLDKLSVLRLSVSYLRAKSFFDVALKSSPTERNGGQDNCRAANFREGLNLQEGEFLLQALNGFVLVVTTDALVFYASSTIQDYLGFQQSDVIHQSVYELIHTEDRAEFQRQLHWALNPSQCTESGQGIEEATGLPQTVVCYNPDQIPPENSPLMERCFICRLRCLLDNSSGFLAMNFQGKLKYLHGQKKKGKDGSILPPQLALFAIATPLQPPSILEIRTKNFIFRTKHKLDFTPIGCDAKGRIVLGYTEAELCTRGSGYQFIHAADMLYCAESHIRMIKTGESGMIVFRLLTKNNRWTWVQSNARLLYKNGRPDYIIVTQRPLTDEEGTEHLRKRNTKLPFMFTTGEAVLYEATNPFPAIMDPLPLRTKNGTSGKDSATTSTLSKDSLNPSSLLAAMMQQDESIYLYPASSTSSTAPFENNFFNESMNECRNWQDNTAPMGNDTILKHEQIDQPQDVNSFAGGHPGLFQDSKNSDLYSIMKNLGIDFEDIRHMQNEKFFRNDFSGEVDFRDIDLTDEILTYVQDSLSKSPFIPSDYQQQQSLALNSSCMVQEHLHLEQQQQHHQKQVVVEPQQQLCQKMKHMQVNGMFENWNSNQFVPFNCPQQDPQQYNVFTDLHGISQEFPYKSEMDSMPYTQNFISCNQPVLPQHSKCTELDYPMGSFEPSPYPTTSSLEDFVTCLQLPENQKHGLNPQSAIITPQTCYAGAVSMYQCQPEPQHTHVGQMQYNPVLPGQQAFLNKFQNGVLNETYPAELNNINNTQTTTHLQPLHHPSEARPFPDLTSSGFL
Procedure, shortened: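 AZ-AHR human hepatoma cells stably carrying an AhR-responsive luciferase reporter were exposed for 24 h to test compound at up to 50 μM (vehicle DMSO 0.1% v/v). Agonist mode was run without TCDD; antagonist mode with TCDD 5 nM. Lysed cells were read for luciferase. Agonist data are fold over negative control; antagonist data are % of the 5 nM TCDD maximum. Four wells per treatment, three consecutive passages.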

[2] = biological target: T3, ligand-binding domain of human PXR (Homo sapiens, UniProt O75469); test: LanthaScreen TR-FRET PXR
T3 sequence (O75469 146-433 limits assumed): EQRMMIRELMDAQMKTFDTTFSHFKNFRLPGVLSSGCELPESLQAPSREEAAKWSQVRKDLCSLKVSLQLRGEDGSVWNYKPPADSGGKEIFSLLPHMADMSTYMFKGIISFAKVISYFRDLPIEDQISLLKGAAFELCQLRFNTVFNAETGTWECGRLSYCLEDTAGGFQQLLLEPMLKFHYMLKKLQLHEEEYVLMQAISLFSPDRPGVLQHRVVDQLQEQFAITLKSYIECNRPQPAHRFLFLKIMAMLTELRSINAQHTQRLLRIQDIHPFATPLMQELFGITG
Procedure, shortened: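 LanthaScreen TR-FRET competitive binding used the human PXR ligand-binding domain and measured displacement of a fluorescent ligand. The signal was the emission ratio 520 nm/495 nm, plotted against test compound concentration. IC50 came from interpolated sigmoidal 4PL variable-slope curves. Quadruplicate wells; at least four independent experiments. Positive control: SR12813 at 100 μM.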

AZ-AHR cells = test: MTT test in AZ-AHR cells; type: cell-based, human; details: 24 h, up to 50 μM
Procedure, shortened: (§1)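 MTT viability was run alongside the reporter assays in AZ-AHR cells and in PXR-transfected LS180 cells. Exposure was 24 h to test compound at up to 50 μM, with vehicle DMSO 0.1% v/v. Results are given as % viability. Four technical replicates per treatment, across three consecutive cell passages.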

LS180 cells = test: MTT test in LS180 cells; type: cell-based, human; details: 50 μM, 24 h
Procedure, shortened: as §1

CYP1A2 mRNA = test: qRT-PCR of CYP1A2 in primary human hepatocytes; type: cell-based; details: human hepatocytes from five donors, 10 μM, 24 h
Procedure, shortened: (§2)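 Long-term monolayer primary human hepatocytes came from five male donors aged 43–89 years. They were treated 24 h with test compound at 10 μM, with vehicle DMSO 0.1% v/v and reference ligands TCDD 10 nM and RIF 10 μM. Total RNA was extracted with TRI Reagent, and mRNA was measured by probe-based qRT-PCR normalized to GAPDH. Statistics: one-way ANOVA, with 2-fold induction as threshold.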

CYP1A1 mRNA = test: qRT-PCR of CYP1A1 in primary human hepatocytes; type: cell-based; details: human hepatocytes from five donors, 10 μM, 24 h
Procedure, shortened: as §2

MDR1 mRNA [3] = test: qRT-PCR of MDR1 in intestinal adenocarcinoma cells; type: cell-based, human; details: 24 h; for Induction of MDR1 mRNA: LS174T, LS174T+PXR and LS180+PXR cells; for Induction of MDR1 mRNA in PXR-KO cells: PXR-KO LS174T cells
Procedure, shortened: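 Four intestinal models were used: LS174T wild-type, a CRISPR-Cas9 PXR-knockout LS174T line, and LS174T and LS180 cells transiently transfected with a human PXR expression vector. Cells were treated 24 h with test compound at 10 μM (DMSO 0.1% v/v), alongside TCDD 10 nM or RIF 10 μM. MDR1 mRNA was measured by qRT-PCR normalized to GAPDH. Three consecutive passages, one well per treatment.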

CYP3A4 mRNA = test: qRT-PCR of CYP3A4 in primary human hepatocytes; type: cell-based; details: five hepatocyte cultures, 10 μM, 24 h
MDR1a mRNA = test: MDR1a gene expression in tissues of mice expressing the human PXR transgene; type: in vivo, mice expressing the human PXR gene (hPXR)
Procedure, shortened: (§3)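 Humanized hPXR mice (C57BL/6 background, 6–10 weeks) received 10% DMSO or test compound in 3 or 5 doses of 500 μM each, 12 h apart. Groups had n = 3 (1 male, 2 females). Small intestine, large intestine and liver were assayed by qRT-PCR for CYP3A11 and MDR1a mRNA. Analysis: unpaired multiple t-tests with Holm-Sidak correction, α = 0.05, and a ≥2-fold induction criterion.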

CYP3A11 mRNA [4] = test: CYP3A11 gene expression in tissues of mice expressing the human PXR transgene; type: in vivo, mice expressing the human PXR gene (hPXR)
Procedure, shortened: as §3

MDR1 mRNA [5] = test: qRT-PCR of MDR1 in primary human hepatocytes; type: cell-based; details: five hepatocyte cultures, RIF 10 μM, 24 h
PXR [6] = biological target: T1, PXR; details: ref [21]; cited from earlier work
CYP3A11 mRNA [7] = details: PXR target genes CYP3A11 and MDR1a; depending on the dose schedule; ref [21]; cited from earlier work
[8] = liver, large and small intestine, 3 or 5 doses (500 μM/dose), 12 h interval

SMILES	EC50 (PXR [1])	AhR agonistic activity (AhR)	IC50 [2]	PXR antagonist effect (PXR [1])	Induction of MDR1 mRNA in PXR-KO cells (MDR1 mRNA [3])	Cytotoxicity in AZ-AHR cells (AZ-AHR cells)	Cytotoxicity (MTT) (LS180 cells)	Inhibition of TCDD-inducible luciferase activity (AhR)	Induction of MDR1 mRNA (MDR1 mRNA [3])	also measured
C#CCC(O)(c1ccncc1)c1cc2ccccc2[nH]1 (stereo not shown) [CVK-003, 1-(1H-indol-2-yl)-1-(pyridin-4-yl)but-3-yn-1-ol]	7500 nM	strong	8590 nM	–	–	–	–	–	–	–
C#CCC(O)(c1ccn2ccnc2c1)c1cc2ccccc2n1S(=O)(=O)c1ccccc1 (stereo not shown) [CVK-021, 1-(imidazo[1,2-a]pyridin-7-yl)-1-(1-(phenylsulfonyl)-1H-indol-2-yl)but-3-yn-1-ol]	~800 nM	–	920 nM	Dose-dependent antagonist effects	no effects	cytotoxic effects	slightly cytotoxic	Dose-dependent inhibition	Dose-dependent induction	Induction of CYP3A4 mRNA in human hepatocytes (CYP3A4 mRNA): significantly induced CYP3A4 mRNA in all five human hepatocytes cultures; MDR1a gene expression, Figure 7A (MDR1a mRNA; large and small intestines): increased gene expression; MDR1a gene expression, Figure 7B (MDR1a mRNA; liver and large intestine): increased gene expression; Induction (≥ 2) of mean MDR1a mRNA expression (MDR1a mRNA; [8]): no significant induction; CYP3A11 gene expression (CYP3A11 mRNA [4]; 3-dose and 5-dose study): not affected; Induction (≥ 2) of mean CYP3A11 mRNA expression (CYP3A11 mRNA [4]; [8]): no significant induction
CO[C@H]1/C=C/O[C@@]2(C)Oc3c(C)c(O)c4c(O)c(c(/C=N/N5CCN(C)CC5)c(O)c4c3C2=O)NC(=O)/C(C)=C\C=C\[C@H](C)[C@H](O)[C@@H](C)[C@@H](O)[C@@H](C)[C@H](OC(C)=O)[C@@H]1C [rifampicin]	–	–	–	–	–	–	–	–	–	Induction of MDR1 mRNA in human hepatocytes (MDR1 mRNA [5]): induction only by rifampicin and only in three hepatocytes cultures
C#CCC(O)(c1ccncc1)c1cc2ccccc2n1S(=O)(=O)c1ccccc1 (stereo not shown) [FKK6, 1-(1-(phenylsulfonyl)-1H-indol-2-yl)-1-(pyridin-4-yl)but-3-yn-1-ol]	–	–	–	–	–	–	–	–	–	PXR versus AhR agonist selectivity (PXR [6]): selective PXR agonist; Induction of PXR target genes in mouse intestines or liver (CYP3A11 mRNA [7]): robustly induced

Further lines, with some results ahead:

EC50 (PXR [1])	AhR agonistic activity (AhR)	IC50 [2]	PXR antagonist effect (PXR [1])	Induction of MDR1 mRNA in PXR-KO cells (MDR1 mRNA [3])	SMILES	Cytotoxicity in AZ-AHR cells (AZ-AHR cells)	Cytotoxicity (MTT) (LS180 cells)	Inhibition of TCDD-inducible luciferase activity (AhR)	Induction of MDR1 mRNA (MDR1 mRNA [3])	also measured
~800 nM	–	–	Dose-dependent antagonist effects	no effects	O=C(c1ccn2ccnc2c1)c1cc2ccccc2n1S(=O)(=O)c1ccccc1 [CVK-016, imidazo[1,2-a]pyridin-7-yl(1-(phenylsulfonyl)-1H-indol-2-yl)methanone]	cytotoxic effects	slightly cytotoxic	Dose-dependent inhibition	Dose-dependent induction	Induction of hepatic CYP1A2 mRNA (CYP1A2 mRNA): significantly induced; Induction of hepatic CYP1A1 mRNA (CYP1A1 mRNA): significantly induced
~800 nM	moderate	–	Dose-dependent antagonist effects	no effects	O=S(=O)(c1ccccc1)n1c(C(O)c2ccn3ccnc3c2)cc2ccccc21 (stereo not shown) [CVK-017, imidazo[1,2-a]pyridin-7-yl(1-(phenylsulfonyl)-1H-indol-2-yl)methanol]	cytotoxic effects	slightly cytotoxic	Dose-dependent inhibition	Dose-dependent induction	–
